Experimental data from ChEMBL document CHEMBL3085769, “Synthesis and evaluation of a (18)F-labeled diarylpyrazole glycoconjugate for the imaging of NTS1-positive tumors” (J Med Chem, 2013).
The source made the active and inactive calls. The calls are words filed in the database; no cut-off is given here.

Key:
[1] = biological target: Neurotensin receptor type 2 (Homo sapiens, UniProt O95665); assay: Displacement of [3H]NT(8 to 13) from human NTS2 receptor expressed in HEK293 cells; type: cell-based
Sequence of Neurotensin receptor type 2 (O95665 whole entry): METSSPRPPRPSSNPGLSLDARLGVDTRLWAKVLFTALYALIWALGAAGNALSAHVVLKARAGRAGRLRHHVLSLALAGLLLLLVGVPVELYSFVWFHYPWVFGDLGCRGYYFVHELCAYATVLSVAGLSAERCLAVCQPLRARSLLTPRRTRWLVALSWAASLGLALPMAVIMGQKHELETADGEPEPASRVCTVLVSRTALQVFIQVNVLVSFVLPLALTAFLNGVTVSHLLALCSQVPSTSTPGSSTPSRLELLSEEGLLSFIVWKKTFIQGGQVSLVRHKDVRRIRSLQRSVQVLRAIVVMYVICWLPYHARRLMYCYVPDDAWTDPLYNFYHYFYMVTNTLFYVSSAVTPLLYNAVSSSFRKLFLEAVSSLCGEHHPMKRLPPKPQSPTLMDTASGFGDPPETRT

[2] = biological target: Neurotensin receptor type 1 (Rattus norvegicus) (UniProt P20789); assay: Binding affinity to NTS1 receptor in Sprague-Dawley rat brain at 10 MBq after 60 mins by autoradiography in presence of neurotensin; conditions: 10 M, tested as the 18F-labelled form
Sequence of Neurotensin receptor type 1 (Rattus norvegicus) (P20789 whole entry): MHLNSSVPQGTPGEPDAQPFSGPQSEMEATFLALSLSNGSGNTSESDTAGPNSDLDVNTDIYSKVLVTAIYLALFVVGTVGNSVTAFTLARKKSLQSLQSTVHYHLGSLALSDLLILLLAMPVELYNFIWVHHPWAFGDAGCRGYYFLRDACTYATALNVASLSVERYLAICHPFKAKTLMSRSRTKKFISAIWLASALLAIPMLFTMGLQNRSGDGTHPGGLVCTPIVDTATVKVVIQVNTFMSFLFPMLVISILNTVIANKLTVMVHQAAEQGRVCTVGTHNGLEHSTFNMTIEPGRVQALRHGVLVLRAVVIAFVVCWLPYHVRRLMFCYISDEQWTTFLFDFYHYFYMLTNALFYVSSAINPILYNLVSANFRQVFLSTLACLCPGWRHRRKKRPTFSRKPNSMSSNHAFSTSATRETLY

[3] = biological target: Neurotensin receptor type 1 (Rattus norvegicus) (UniProt P20789); assay: Binding affinity to NTS1 receptor in Sprague-Dawley rat brain at 10 MBq after 60 mins by autoradiography; conditions: 10 M, tested as the 18F-labelled form
[4] = biological target: T1, Neurotensin receptor type 2 (Rattus norvegicus) (UniProt Q63384); assay: Binding affinity to NTS2 receptor in Sprague-Dawley rat brain cortex at 10 MBq after 60 mins by autoradiography in presence of H-Arg-Arg-Pro-N-h-Tyr-Ile-Leu-OH; conditions: 10 M, tested as the 18F-labelled form
T1 sequence (whole entry): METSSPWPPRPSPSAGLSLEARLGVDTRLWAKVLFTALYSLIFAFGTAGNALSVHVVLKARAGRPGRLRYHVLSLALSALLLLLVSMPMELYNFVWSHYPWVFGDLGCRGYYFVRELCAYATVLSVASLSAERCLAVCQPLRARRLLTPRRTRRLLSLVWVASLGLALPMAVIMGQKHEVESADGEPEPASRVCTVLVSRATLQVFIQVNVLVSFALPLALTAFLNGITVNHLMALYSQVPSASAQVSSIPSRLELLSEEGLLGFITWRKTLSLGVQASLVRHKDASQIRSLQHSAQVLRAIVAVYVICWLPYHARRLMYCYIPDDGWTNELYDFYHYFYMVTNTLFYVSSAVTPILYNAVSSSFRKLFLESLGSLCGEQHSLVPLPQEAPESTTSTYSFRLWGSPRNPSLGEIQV

[5] = biological target: Neurotensin receptor type 1 (Rattus norvegicus) (UniProt P20789); assay: Binding affinity to NTS1 receptor in Sprague-Dawley rat brain at 10 MBq after 60 mins by autoradiography in presence of H-Arg-Arg-Pro-N-h-Tyr-Ile-Leu-OH; conditions: 10 M, tested as the 18F-labelled form
[6] = biological target: Neurotensin receptor type 1 (Homo sapiens, UniProt P30989); assay: Displacement of [3H]neurotensin from human NTS1 receptor expressed in CHO cells; type: cell-based
Sequence of Neurotensin receptor type 1 (P30989 whole entry): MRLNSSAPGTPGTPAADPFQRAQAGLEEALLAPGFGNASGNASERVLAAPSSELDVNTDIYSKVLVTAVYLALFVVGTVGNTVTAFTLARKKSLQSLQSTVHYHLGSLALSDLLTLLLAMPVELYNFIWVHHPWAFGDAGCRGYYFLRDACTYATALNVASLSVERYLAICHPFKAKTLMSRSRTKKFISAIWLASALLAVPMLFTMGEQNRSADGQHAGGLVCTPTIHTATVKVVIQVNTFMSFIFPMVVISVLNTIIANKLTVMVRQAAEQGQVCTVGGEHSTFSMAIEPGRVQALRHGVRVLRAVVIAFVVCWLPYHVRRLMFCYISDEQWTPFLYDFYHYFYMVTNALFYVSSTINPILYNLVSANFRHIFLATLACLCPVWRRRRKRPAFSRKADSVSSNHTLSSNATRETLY

Nucleic Acid [7] = assay: Ratio of drug uptake in tumor to kidney of athymic nude mouse transfected with human HT-29 cells at 4 to 8 MBq, iv after 60 mins by gamma-counting analysis; type: ADME, organism-based; conditions: in vivo, 1 h
How it was run: (§1)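 [18F]-labelled tracer (radiochemical purity >99% by radio-HPLC) injected into nude mice bearing HT29 xenografts with 7–10 mm tumour diameter. Organ and tumour uptake were measured as % ID/g at 10, 30 and 60 min post-injection. Tumour-to-organ ratios were derived from these values and reported as mean ± SD of two animals.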

Brain = assay: Drug uptake in Sprague-Dawley rat brain by autoradiography; type: ADME, tissue-based; conditions: in vivo
Liver = assay: Drug uptake in liver of athymic nude mouse transfected with human HT-29 cells at 4 to 8 MBq, iv after 10 to 60 mins by gamma-counting analysis; type: ADME, organism-based; conditions: in vivo
How it was run: (§2)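 Biodistribution in nude mice carrying HT29 xenografts with 7–10 mm tumor diameter. Tissues were sampled at 10, 30 and 60 min post-injection. Uptake is expressed as % ID/g, and tumor-to-organ ratios were also calculated. Values are mean ± SD from two animals.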

Tumour [8] = assay: Drug uptake in tumor of athymic nude mouse transfected with human HT-29 cells at 1 to 3 MBq, iv after 45 to 65 mins by PET imaging analysis in presence of SR142948A; type: ADME, organism-based, Neoplasm; conditions: in vivo
How it was run: (§3)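 Small-animal PET of HT29 xenografted nude mice (tumor diameter 7–10 mm), with images taken 45–65 min post-injection. Tumor uptake was quantified by μPET as % ID/g. For blocking, 3 mg/kg of the […] NTS1 ligand SR142948A was co-injected with the tracer. Values are mean ± SEM from 4 animals.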

Nucleic Acid [9] = assay: Ratio of drug uptake in tumor to blood of athymic nude mouse xenografted with human HT-29 cells at 4 to 8 MBq, iv after 10 to 60 mins by gamma-counting analysis; type: ADME, organism-based; conditions: tumour; how it was run: as §1
Tumour [10] = assay: Drug uptake in tumor of athymic nude mouse xenografted with human HT-29 cells at 4 to 8 MBq, iv after 60 mins by gamma-counting analysis; type: ADME, organism-based, Neoplasm; conditions: in vivo, 1 h; how it was run: as §2
Kidney = assay: Drug uptake in kidney of athymic nude mouse xenografted with human HT-29 cells at 4 to 8 MBq, iv after 10 to 60 mins by gamma-counting analysis; type: ADME, organism-based; conditions: in vivo; how it was run: as §2
[11] = Octanol-water partition coefficient, log D of the compound at pH 7.4 by gamma-counting analysis; type: physicochemical
Serum = assay: Metabolic stability in human serum after 5 to 180 mins by radio-HPLC analysis; type: ADME, cell-free
Tumour [12] = assay: Drug uptake in tumor of athymic nude mouse xenografted with human HT-29 cells at 4 to 8 MBq, iv after 10 mins by gamma-counting analysis; type: ADME, organism-based, Neoplasm; conditions: in vivo; how it was run: as §2
Tumour [13] = assay: Drug uptake in tumor of athymic nude mouse transfected with human HT-29 cells at 1 to 3 MBq, iv after 45 to 65 mins by PET imaging analysis; type: ADME, organism-based, Neoplasm; conditions: in vivo; how it was run: as §3
[14] = Metabolic stability in blood of athymic nude mouse transfected with human HT-29 cells at 4 to 8 MBq, iv after 10 mins by radio-HPLC analysis; type: ADME, organism-based; conditions: read-out: Stability
How it was run: (§4)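 Blood samples were taken from HT29 xenografted nude mice at 10 and 30 min post-injection. Intact tracer was quantified by radio-HPLC. Radiochemical purity of the injected tracer was above 99% by radio-HPLC.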

Blood = assay: Drug uptake in blood of athymic nude mouse transfected with human HT-29 cells at 4 to 8 MBq, iv after 10 to 60 mins by gamma-counting analysis; type: ADME, organism-based; conditions: in vivo; how it was run: as §2
[15] = Metabolic stability in blood of athymic nude mouse xenografted with human HT-29 cells at 4 to 8 MBq, iv after 30 mins by radio-HPLC analysis; type: ADME, organism-based; conditions: read-out: Stability; how it was run: as §4

SMILES: COc1cccc(OC)c1-c1cc(C(=O)NC2(C(=O)O)C3CC4CC(C3)CC2C4)nn1-c1ccc(C(=O)N(C)CCCN(C)CCCCc2cn([C@@H]3O[C@H](CO)[C@@H](O)[C@H](O)[C@H]3F)nn2)cc1C(C)C (some centres not stated)
- Ki [1]: 69 nM
- Activity [2]: Active
- Activity [3]: Active
- Activity [4]: Active
- Activity [5]: Active
- Ki [6]: 0.98 nM

SMILES: COc1cccc(OC)c1-c1cc(C(=O)NC2(C(=O)O)C3CC4CC(C3)CC2C4)nn1-c1ccc(C(=O)N(C)CCCN(C)C)cc1C(C)C (configuration not stated)
- Ki [1]: 74 nM
- Ki [6]: 1 nM

SMILES: COc1cccc(OC)c1-c1cc(C(=O)NC2(C(=O)O)C3CC4CC(C3)CC2C4)nn1-c1ccc(C(=O)N(C)CCCN(C)CCCCc2cn([C@@H]3O[C@H](CO)[C@@H](O)[C@H](O)[C@H]3[18F])nn2)cc1C(C)C (some centres not stated)
- Ratio (Nucleic Acid [7]): 8
- Drug uptake (Brain): Not Active
- Drug uptake (Liver): Not Active
- Drug uptake (Tumour [8]): Not Active
- Ratio (Nucleic Acid [9]): 0.3
- Drug uptake (Tumour [10]): 0.74 % ID/g
- Drug uptake (Kidney): Active
- logD [11]: -0.24
- Stability (Serum): Stable
- Drug uptake (Tumour [12]): 0.84 % ID/g
- Drug uptake (Tumour [13]): Active
- remaining at 10 min [14]: > 98%
- Drug uptake (Blood): Not Active
- remaining at 0.5 h [15]: > 98%
